Hep lipid drop = hepatic lipid droplet formation modulation. AML12 mouse hepatocytes, oleate lipid droplets, BODIPY imaging. AID 1656. 0.4% of 240,000 active. inhibition, % at 6.5 µM;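 active = lipid droplet intensity inhibited by at least 50%, with more than 500 cells counted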
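Assay system: AML12 hepatocytes (mouse); Probe or stimulus: oleic acid at 100 µM to induce lipid droplet formation; Dosing: compound at 6.5 µM only; Schedule: compound with oleate, overnight; Detection: fluorescence imaging, 20x objective, two fields per well; Measure: % inhibition of lipid droplet signal.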
UPR CHOP act = apoptotic UPR (CHOP) activation; CHO-CHOP luciferase reporter, luminescence; percent of tunicamycin response over DMSO baseline; activation, % at 10 µM; 0.34% of 330,000 active;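 active = at 10 µM dose, activation of 40% or more, normalized to positive control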;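 note: 100% = tunicamycin at 10 µg/mL and 0% = DMSO alone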
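System: CHO-CHOP luciferase reporter cell line | Buffer or medium: F12 medium containing 10% fetal bovine serum | Doses: One dose, 10 µM in 0.5% DMSO | Times: 6 h compound exposure at 37 °C after overnight seeding | Signal: Luciferase luminescence | Read-out: % activation vs tunicamycin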
ANO1 block = mouse TMEM16A channel inhibition, primary screen; Q8BHY3; HEK293 TMEM16A/YFP iodide influx fluorescence, ionomycin; normalized B-score (activity score, 25-100; higher = stronger inhibition) at 10 µM; 1.2% of 310,000 active;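 active = ratio plate-corrected score three or more library SD toward inhibition, starting fluorescence score within five deviations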;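 note: score derived from kinetic fluorescence span divided by baseline fluorescence per well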
ANO1 activ = mouse TMEM16A channel activation, primary screen. AID 623877. Q8BHY3. 0.3% of 340,000 active. B-score at 10 µM. HEK293 TMEM16A/YFP-H148Q/I152L, iodide quench fluorescence; active compounds read low;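 active = fluorescence-ratio B-score plate-corrected deviation score at least 3 library SD below zero, with starting fluorescence score within 5 deviations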;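 note: channel opened by trigger with iodide after compound preincubation; score built on the fluorescence ratio of max minus min over baseline; more negative score means more quench and so TMEM16A activation or potentiation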
UPR XBP1 act = activators of adaptive arm of unfolded protein response (XBP1); activation, % at 20 µM; AID 463104; CHO-XBP1 luciferase reporter, IRE1-XBP1 UPR activation, luminescence; percent of tunicamycin response, DMSO as zero; 0.33% of 330,000 active;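 active = versus positive control, 20 µM dose yields 30% or more activation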;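 note: 100% = tunicamycin at 10 µg/mL and 0% = DMSO only wells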
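Test system: CHO-XBP1 luciferase reporter cells | Buffer or medium: Serum-containing F12 medium, 10% FBS | Schedule: 6 h compound exposure at 37 °C, 5% CO2 | Detection: Steady-Glo luciferase glow luminescence, 10 min after reagent addition | Read-out basis: Activation, % of tunicamycin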
CHOP inh = CHOP inhibition in unfolded protein response; 3.8% of 220,000 active; CHO-K1 CHOP-promoter luciferase, tunicamycin-induced, 15-18 h; inhibition, % at 10 µM;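 active = compounds that reduced the stress-induced luciferase reporter signal by more than about 70% of percent inhibition, limit read from the data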;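 note: 0% = tunicamycin plus vehicle and 100% = wells without tunicamycin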
Lipid drop inh = hepatic lipid droplet formation inhibition, confirmed; shares compounds with Hep lipid drop; AML12 mouse hepatocytes, BODIPY lipid droplet imaging; droplets induced with 100 µM oleic acid; inhibition, % at 5.2 µM; 65% of 870 active;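 active = inhibition of lipid droplet metric at least 50%, with more than 300 cells in each of four replicates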;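 note: plate controls were DMSO with oleic acid for no effect and 5 µM Triacsin-C for full effect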
AML12 cytotox = counter-screen for cytotoxicity in AML12 mouse hepatocytes; 3% of 870 active; DAPI nuclear morphology cytotoxicity imaging; active compounds read high; cells fed 100 µM oleate overnight; z-score at 5 µM; shares compounds with Hep lipid drop; in the data active = z-score above about 6.3;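 note: compound exposure lasted overnight at 37 °C before fixation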
AML12 tox ATP = confirmation of cytotoxicity in AML12 mouse hepatocytes. shares compounds with Hep lipid drop. AML12 mouse hepatocyte viability, ATP luminescence; cells loaded with 100 µM oleic acid. cytotoxicity, % at 50 µM. 530 tested, under 10 active. AID 463219;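 active = cytotoxicity above 50% in each of four replicates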;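 note: compound exposure lasted overnight at 37 °C before the ATP read; 0% = DMSO-treated cells and 100% = wells with no cells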
* marks the source's active call; other numbers are inactive results; i = inactive; · = no result given. Rows were chosen to be rich in hits. Some 4.2% of all compounds tested hit in one or more screens of this group.

SMILES	Hep lipid drop	UPR CHOP act	ANO1 block	ANO1 activ	UPR XBP1 act	CHOP inh	Lipid drop inh	AML12 cytotox	AML12 tox ATP
CC1(CCCN2C(=O)c3ccccc3C2=O)OCCO1	·	3	i	i	0	·	·	·	·
Cc1ccc(NC(=O)N2CCC(C(=O)c3ccc(F)cc3)CC2)cc1	83*	0	i	i	-1	·	96*	0.052	5
O=C(Nc1cccc(Br)c1)c1cccc(OC(=S)N2CCOCC2)c1	59*	1	i	i	1	·	95*	0.95	19
O=C(CSc1nc2ccccc2c(=O)n1Cc1ccco1)c1ccccc1	2	4	i	i	-3	56	·	·	·
Cc1cc(C)c(C(=O)Nn2c(C)nc3ccccc3c2=O)cc1C	-30	-1	i	·	-3	·	·	·	·
CCc1ccc(NC(=O)C(C)OC(=O)c2ccc(N3CCCC3)c([N+](=O)[O-])c2)cc1 (stereo not given)	92*	-1	i	i	-2	12	107*	-0.22	·
CC(C)(C)N(Cc1ccccc1)C(=O)c1ccc(Cl)cc1[N+](=O)[O-]	-40	2	i	i	1	34	·	·	·
COc1cc2[nH]c(=S)n(Cc3ccc(C)cc3)c(=O)c2cc1OC	22	-1	i	i	0	11	·	·	·
O=C(Cn1nnc(-c2ccc([N+](=O)[O-])cc2)n1)NNC(=O)c1ccccc1	59*	5	i	i	-3	·	29	0.18	·
CCOc1cc2c(cc1OCC)C(c1ccccc1OC)OC(=O)C2 (stereo not given)	51*	5	i	i	0	32	79*	-0.96	3
Cc1cc(-c2ccc(C(C)C)c(S(=O)(=O)N3CCOc4ccccc43)c2)on1	-7	0	i	i	-2	·	·	·	·
CC1(C)Nc2ccc(O)cc2-c2c1ssc2=S	-14	-3	i	i	-2	22	·	·	·
Cc1ccc(CNC(=O)c2ccc(OCC(C)C)cc2)n1C	·	·	i	i	·	·	·	·	·
CCOc1ccc(CCNC(=O)c2cc(-c3ccccc3)c(N3CCOCC3)s2)cc1OCC	100*	1	i	i	-4	·	112*	-0.1	-13
COc1ccc(CCNC(=O)[C@H](C)N2C(=O)N3CCc4c([nH]c5ccccc45)[C@@]3(C)C2=O)cc1OC	87*	0	i	i	-3	·	102*	-1.6	20
Cc1cccc(N/C(N)=N/c2nc3c(c(=O)[nH]2)CCCC3)c1	16	0	i	i	6	38	·	·	·
COc1ccc(N=NC2C(=O)N(c3ccccc3)N=C2C)cc1 (stereo not given)	52*	3	i	i	5	·	102*	-0.5	10
COc1ccc(OC)c(CNC(=O)CCCc2cn(C)c3ccccc23)c1	82*	2	i	i	-2	8	96*	0.28	·
Cc1ccc(NC(=O)CN(C)CC(=O)Nc2ccc(N3CCOCC3)cc2)c(C)c1	53*	-1	i	i	-2	-35	84*	-0.99	·
N/C(=N\OS(=O)(=O)c1ccc2ccccc2c1)c1ccncc1	·	2	i	i	-2	15	·	·	·
CCOC(=O)N1CCN(C(=O)c2cc(COc3cccc(C(C)=O)c3)on2)CC1	-7	3	i	i	0	·	·	·	·
Cc1cc(C)nc(NCCO)n1	81*	-2	i	i	3	19	30	-0.23	·
O=C(COC(=O)[C@@H]1CC(O)CN1S(=O)(=O)c1ccc(Cl)cc1)NC(=O)NCc1ccccc1 (stereo not given in full)	·	3	i	i	-1	·	·	·	·
CCOc1ccccc1Oc1cn[nH]c1-c1ccc(O)cc1O	4	0	i	i	-6	·	·	·	·
COc1ccc(C)cc1Nc1n[n+](-c2ccccc2)c(-c2ccc(OC)c(OC)c2OC)s1	·	4	i	i	0	·	·	·	·
SMILES	Hep lipid drop	UPR CHOP act	ANO1 block	ANO1 activ	UPR XBP1 act	CHOP inh	Lipid drop inh	AML12 cytotox	AML12 tox ATP
CCS(=O)(=O)c1ccc2oc(Nc3ccc(OC)cc3)nc2c1	2	1	i	i	2	-16	·	·	·
CCOc1ccc(CCNC(=O)c2cc3sccc3n2CC)cc1OCC	92*	0	i	i	-1	12	108*	-0.053	8
Cc1ccc(NC(=O)Cc2ccc3c(c2)CCCC3)cc1C	53*	2	i	i	0	72*	64*	0.49	9
CCCCn1c(SCC(=O)Nc2cc(C(F)(F)F)cc(C(F)(F)F)c2)nnc1C(CC)N(C)C (stereo not given)	78*	2	i	i	3	63	107*	-0.35	17
C/C(=C\c1cccc(Cl)c1Cl)C(=O)c1c(C)cc(C)[nH]c1=O	52*	2	i	i	-4	·	27	0.23	·
Cc1cccc(NC(=O)Cn2cnc(S(=O)(=O)N3CCCC3)c2)c1C	14	0	i	i	0	·	·	·	·
COc1ccc(CC(=O)OCC(=O)N2N=C(c3ccccc3)CC2c2ccc(OC)cc2)cc1 (stereo not given)	82*	1	i	i	-1	5	107*	-0.45	·
COc1ccc(CNS(=O)(=O)c2ccc3c(c2)CC(C)N3C(=O)C2CC2)cc1 (stereo not given)	-2	-1	i	i	-4	·	·	·	·
O=C(CSc1nnc(-c2ccccc2)c2ccccc12)NCCN1C(=O)CSC1=O	·	1	·	i	-1	·	·	·	·
CCc1cc(SC#N)cc(C)c1NC(=O)CCl	68*	5	i	i	11	15	58	4.3	·
Cc1cc(-n2cnnn2)cc(C)c1S(=O)(=O)NCCOc1ccccc1	61*	-2	i	i	-1	·	-1	-0.31	·
COCCNC(=S)N1CCC(c2nc(-c3ccc(N(C)C)cc3)no2)CC1	15	0	i	i	2	6	·	·	·
CSc1cccc(NC(=O)/C=C/c2ccccc2)c1	·	7	i	i	5	51	·	·	·
CC1CCC(NC(=O)CCCn2sc3ccccc3c2=O)CC1 (stereo not given)	-8	-2	i	i	8	·	·	·	·

Assay outcomes (PubChem BioAssay)
